ChEMBL document CHEMBL4330182, “Advance of Seriniquinone Analogues as Melanoma Agents” (ACS Med Chem Lett, 2019)
≈ marks a conversion by molar mass, not a printed value. Calls of active or inactive are those of the source. The calls are words filed in the database; no cut-off is given here.

Assays:
Malme-3M [1] = assay: Induction of DCD mRNA expression in human MALME-3M cells at 30 to 100 nM after 24 hrs by RT-qPCR method; format: functional, cell-based
SK-MEL-28 [2] = assay: Induction of DCD mRNA expression in human SK-MEL-28 cells at 30 to 100 nM after 24 hrs by RT-qPCR method; format: functional, cell-based
HCT-116 [3] = assay: Induction of DCD mRNA expression in human HCT116 cells at 1 to 10 uM after 24 hrs by RT-qPCR method; format: functional, cell-based
Malme-3M [4] = assay: Cytotoxicity against human MALME-3M cells after 72 hrs by MTT assay; format: functional, cell-based
[5] = Solubility of the compound in pH 6.5 solution; format: physicochemical; conditions: buffer
Summary of the method: (§1)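 Solubility S was determined in buffer at pH 6.5 for the parent series and regioisomer mixtures, and at pH 7.2 for the phenol/carbamate series.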

Calf thymus DNA [6] = assay: Binding affinity to calf thymus DNA at 60 uM by fluorescence spectral analysis; format: nucleic-acid assay; conditions: Bos taurus
Summary of the method: (§2)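 Fluorescence emission spectra recorded while calf thymus DNA was titrated into the compound solution. […] Binding was judged by attenuation (quench) of emission on DNA addition.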

HCT-116 [7] = assay: Cytotoxicity against human HCT116 cells after 72 hrs by MTT assay; format: functional, cell-based; conditions: HCT-116, 72 h
SK-MEL-28 [8] = assay: Cytotoxicity against human SK-MEL-28 cells after 72 hrs by MTT assay; format: functional, cell-based; conditions: SK-MEL-28, 72 h
[9] = Solubility of the compound in pH 7.2 solution; format: physicochemical; conditions: buffer; summary of the method: as §1
[10] = Stability of the compound at 23 degC for 3 months at solid state; format: physicochemical; conditions: 2191.5 h
[11] = Stability of the compound in pH 7.2 PBS buffer at 37 degC for 48 hrs by NMR analysis; format: physicochemical; conditions: pH 7.2, 48 h
[12] = Stability of the compound in pH 7.2 PBS buffer at 23 degC for 1 month by NMR analysis; format: physicochemical; conditions: pH 7.2, 730.5 h
Summary of the method: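 Purity was followed by NMR in PBS pH 7.2 for 1 month at 23 °C, and in cell culture medium at 37 °C for 48 h (limit of testing).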

Calf thymus DNA [13] = assay: Binding affinity to calf thymus DNA at 20 uM by fluorescence spectral analysis; format: nucleic-acid assay; conditions: Bos taurus; summary of the method: as §2
HCT-116 [14] = assay: Induction of oxidative stress in human HCT116 cells at 100 uM after 1 hr by CellROX green/NucBlue staining based confocal microscopic method; format: cell-based; conditions: hct-116, 1 h
Summary of the method: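 HCT-116 cells were stained with CellROX Green for reactive oxygen species and counterstained with NucBlue for nuclei. Imaging was by confocal microscopy, scoring green fluorescent mitochondria as the oxidative-stress read-out.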

[15] = Drug metabolism in aqueous media assessed as 2-hydroxydinaphtho[2,3-b:2',3'-d]thiophene-5,7,12,13-tetraone formation by NMR analysis
Summary of the method: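 DMSO stocks of the carbamate at 1.0 or 0.5 mg/mL were diluted 20-fold into PBS pH 7.2. Samples were held 24 h at 23 °C, and hydrolytic release of the phenol (purple salt) was monitored.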

Row | SMILES | solubility [5] | Activity (Calf thymus DNA [6]) | solubility [9] | Stability [10] | Stability [11] | Stability [12] | Activity (Calf thymus DNA [13]) | Activity (Malme-3M [1]) | Activity (SK-MEL-28 [2]) | Activity (HCT-116 [3]) | IC50 (Malme-3M [4]) | IC50 (HCT-116 [7]) | IC50 (SK-MEL-28 [8]) | Activity (HCT-116 [14]) | Drug metabolism [15]
1 | O=c1c2ccccc2c(=O)c2c1[nH]c1c(=O)c3ccccc3c(=O)c12 | 0.4 µM (≈ 0.131 µg/mL) |  |  |  |  |  |  |  |  |  | 2030 nM | 4240 nM | 4300 nM |  | 
2 | O=c1c2ccccc2c(=O)c2c1oc1c(=O)c3ccccc3c(=O)c12 | 0.09 µM (≈ 0.0295 µg/mL) |  |  |  |  |  |  |  |  |  | 1110 nM | 4080 nM | 3470 nM |  | 
3 | COc1cccc2c1C(=O)c1c(O)c3c(c(O)c1C2=O)C[C@@](O)(C(=O)CO)C[C@@H]3O[C@H]1C[C@H](N)[C@H](O)[C@H](C)O1 [DOXORUBICIN] |  |  |  |  |  |  | Active |  |  |  | 500 nM |  | 3000 nM |  | 

Second part, led by results:

Row | solubility [5] | Activity (Calf thymus DNA [6]) | solubility [9] | Stability [10] | Stability [11] | Stability [12] | Activity (Calf thymus DNA [13]) | SMILES | Activity (Malme-3M [1]) | Activity (SK-MEL-28 [2]) | Activity (HCT-116 [3]) | IC50 (Malme-3M [4]) | IC50 (HCT-116 [7]) | IC50 (SK-MEL-28 [8]) | Activity (HCT-116 [14]) | Drug metabolism [15]
4 | 0.06 µM (≈ 0.0207 µg/mL) | inactive |  |  |  |  |  | O=c1c2ccccc2c(=O)c2c1sc1c(=O)c3ccccc3c(=O)c12 | Active | Active | Active | 50 nM | 1290 nM | 360 nM |  | 
5 |  |  | 8.2 µM (≈ 3.07 µg/mL) | Stable | Stable | Stable |  | COc1ccc2c(=O)c3sc4c(=O)c5ccccc5c(=O)c4c3c(=O)c2c1 |  |  |  | 60 nM | 8160 nM | 7000 nM |  | 
6 |  |  | 0.4 µM (≈ 0.144 µg/mL) | Stable | Stable | Stable |  | O=c1c2ccccc2c(=O)c2c1sc1c(=O)c3ccc(O)cc3c(=O)c12 | Active | Active | Active | 220 nM | 1450 nM | 330 nM |  | 
7 |  | inactive | 24.6 µM (≈ 11.3 µg/mL) | Stable |  |  |  | CCCCNC(=O)Oc1ccc2c(=O)c3sc4c(=O)c5ccccc5c(=O)c4c3c(=O)c2c1 | Active | Active | Active | 60 nM | 750 nM | 1800 nM | Non-Toxic | Metabolite detected
8 | 0.5 µM (≈ 0.173 µg/mL) |  |  |  |  |  |  | O=c1c2ccccc2c(=O)c2c1sc1c(=O)c3ncccc3c(=O)c12 |  |  |  | 100 nM | 540 nM | 2150 nM |  | 
